Assay results from ChEMBL document CHEMBL3785023, “Development and Pharmacological Characterization of Selective Blockers of 2-Arachidonoyl Glycerol Degradation with Efficacy in Rodent Models of Multiple Sclerosis and Pain” (J Med Chem, 2016).
pIC50: −log10 of the molar value.

Columns and labels:
Monoglyceride lipase [1] = target: T1, Monoglyceride lipase (Homo sapiens, UniProt Q99685); assay: Inhibition of recombinant C-terminal His6-tagged human MAGL expressed in Escherichia coli using 2-arachidonoyl-[3H]-glycerol as substrate incubated for 20 mins by scintillation counting method
T1 sequence (Q99685 whole entry): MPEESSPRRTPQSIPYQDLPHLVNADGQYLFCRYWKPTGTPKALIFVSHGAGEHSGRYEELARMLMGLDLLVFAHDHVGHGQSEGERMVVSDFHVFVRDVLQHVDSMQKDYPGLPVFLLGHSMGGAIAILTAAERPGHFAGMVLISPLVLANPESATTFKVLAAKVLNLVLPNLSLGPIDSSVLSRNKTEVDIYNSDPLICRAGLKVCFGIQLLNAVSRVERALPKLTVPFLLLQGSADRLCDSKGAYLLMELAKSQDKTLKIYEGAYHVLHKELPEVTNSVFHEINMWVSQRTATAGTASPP

Monoglyceride lipase [2] = target: T1, Monoglyceride lipase; assay: Inhibition of recombinant C-terminal His6-tagged human MAGL expressed in Escherichia coli using 2-arachidonoyl-[3H]-glycerol as substrate preincubated for 10 mins followed by substrate addition measured after 20 mins by scintillation counting method
In short: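 Human recombinant MGL (10,000xg cytosolic fraction, 0.05 µg/sample) is pre-incubated with compound for 10 min. It is then incubated 20 min at 37 °C in 50 mM Tris-HCl pH 7.0 with 2-arachidonoyl-[3H]-glycerol diluted with unlabelled 2-AG. The mix is extracted with 2 vol CHCl3/MeOH 1:1, and [3H]-glycerol in the aqueous phase is counted by scintillation. Values are means of three experiments.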

[3] = target: T2, Fatty-acid amide hydrolase 1 (Homo sapiens, UniProt O00519); assay: Inhibition of recombinant C-terminal His-tagged human FAAH expressed in sf21 cells using N-arachidonoyl-[14C]-ethanolamine as substrate assessed as reduction in [14C]ethanolamine production incubated for 30 mins by scintillation counting method
T2 sequence (O00519 whole entry): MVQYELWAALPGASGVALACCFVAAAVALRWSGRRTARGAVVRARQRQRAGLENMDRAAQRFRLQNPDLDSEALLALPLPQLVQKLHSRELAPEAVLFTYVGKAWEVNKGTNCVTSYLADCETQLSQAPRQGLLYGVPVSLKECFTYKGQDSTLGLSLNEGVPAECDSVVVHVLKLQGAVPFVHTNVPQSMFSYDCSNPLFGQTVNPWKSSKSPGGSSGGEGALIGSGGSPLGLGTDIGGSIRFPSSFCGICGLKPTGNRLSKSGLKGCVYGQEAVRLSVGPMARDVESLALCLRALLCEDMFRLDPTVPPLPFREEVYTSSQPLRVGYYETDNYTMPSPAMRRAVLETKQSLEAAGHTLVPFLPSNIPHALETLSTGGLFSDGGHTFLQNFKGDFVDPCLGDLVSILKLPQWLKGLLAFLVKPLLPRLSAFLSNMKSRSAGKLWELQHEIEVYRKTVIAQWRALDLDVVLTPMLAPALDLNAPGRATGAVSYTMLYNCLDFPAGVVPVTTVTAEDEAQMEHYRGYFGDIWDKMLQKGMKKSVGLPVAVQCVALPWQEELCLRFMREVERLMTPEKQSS
In short: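 Human recombinant FAAH (2 µg/sample) incubated in 50 mM Tris-HCl, pH 9.5, 37 °C, 30 min with N-arachidonoyl-[14C]-ethanolamine diluted with unlabelled AEA. [14C]-ethanolamine released was quantified by scintillation counting of the aqueous phase after extraction with 2 volumes CHCl3/MeOH 1:1. Values are means of three experiments.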

[4] = Selectivity ratio of IC50 for human recombinant C-terminal His-tagged FAAH expressed in sf21 cells to IC50 for recombinant C-terminal His6-tagged human MAGL expressed in Escherichia coli
In short: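 Ratio of IC50 values from two radiometric assays, each read by scintillation counting of the aqueous phase after CHCl3/MeOH 1:1 extraction. MGL assay: 10,000xg cytosolic fraction of human recombinant MGL (0.05 µg/sample), 50 mM Tris-HCl pH 7.0, 37 °C, 20 min, 2-arachidonoyl-[3H]-glycerol. FAAH assay: human recombinant FAAH (2 µg/sample), pH 9.5, 37 °C, 30 min, [14C]-anandamide. Means of three experiments.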

[5] = target: T3, Fatty-acid amide hydrolase 1 (Mus musculus, UniProt O08914); assay: Inhibition of FAAH in mouse brain membrane using [13C]oleamide as substrate by LC-MS analysis; type: cell membranes
T3 sequence (O08914 whole entry): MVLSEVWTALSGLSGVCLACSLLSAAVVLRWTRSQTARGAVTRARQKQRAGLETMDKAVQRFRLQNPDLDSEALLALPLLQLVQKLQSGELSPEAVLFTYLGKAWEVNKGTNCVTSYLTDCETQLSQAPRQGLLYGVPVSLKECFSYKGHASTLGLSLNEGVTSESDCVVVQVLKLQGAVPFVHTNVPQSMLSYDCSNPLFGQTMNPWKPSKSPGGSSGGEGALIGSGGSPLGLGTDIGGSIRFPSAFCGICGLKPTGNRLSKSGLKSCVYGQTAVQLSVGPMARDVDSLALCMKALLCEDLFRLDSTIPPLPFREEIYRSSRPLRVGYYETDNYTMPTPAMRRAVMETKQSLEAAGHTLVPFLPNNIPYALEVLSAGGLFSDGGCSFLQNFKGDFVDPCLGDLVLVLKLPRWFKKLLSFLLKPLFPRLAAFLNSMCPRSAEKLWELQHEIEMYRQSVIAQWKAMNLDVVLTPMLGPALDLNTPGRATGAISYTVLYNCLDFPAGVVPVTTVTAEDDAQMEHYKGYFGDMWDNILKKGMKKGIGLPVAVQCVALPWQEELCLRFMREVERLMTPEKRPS

[6] = target: T4, Fatty-acid amide hydrolase 1 (Rattus norvegicus, UniProt P97612); assay: Inhibition of FAAH in rat brain membranes using N-arachidonoyl-[14C]-ethanolamine as substrate assessed as reduction in [14C]ethanolamine production incubated for 30 mins by scintillation counting method; type: cell membranes, Membrane
T4 sequence (P97612 whole entry): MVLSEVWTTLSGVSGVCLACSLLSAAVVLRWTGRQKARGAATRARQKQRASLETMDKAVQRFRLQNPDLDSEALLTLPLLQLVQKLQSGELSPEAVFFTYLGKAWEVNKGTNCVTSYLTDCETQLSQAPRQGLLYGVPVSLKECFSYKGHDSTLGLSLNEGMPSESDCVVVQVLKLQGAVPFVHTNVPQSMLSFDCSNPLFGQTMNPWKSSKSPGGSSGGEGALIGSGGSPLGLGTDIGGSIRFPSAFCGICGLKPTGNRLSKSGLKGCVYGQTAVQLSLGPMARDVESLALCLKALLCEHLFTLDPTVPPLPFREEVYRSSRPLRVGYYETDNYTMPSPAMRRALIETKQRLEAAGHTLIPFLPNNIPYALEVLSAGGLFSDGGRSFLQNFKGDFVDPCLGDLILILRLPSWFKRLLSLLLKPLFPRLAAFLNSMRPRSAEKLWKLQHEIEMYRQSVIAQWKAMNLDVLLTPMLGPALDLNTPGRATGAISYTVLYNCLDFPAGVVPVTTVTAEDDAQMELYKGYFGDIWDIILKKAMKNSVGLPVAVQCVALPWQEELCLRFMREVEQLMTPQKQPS
In short: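 10,000×g membrane fraction of rat brain (70 µg per sample) incubated in 50 mM Tris-HCl pH 9.5 at 37 °C for 30 min with N-arachidonoyl-[14C]-ethanolamine diluted with AEA. Released [14C]-ethanolamine measured by scintillation counting of the aqueous phase after CHCl3/MeOH 1:1 extraction. Means of three experiments.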

Compound | pIC50 (Monoglyceride lipase [1]) | pIC50 [6] | other results
O=C1[C@H](c2ccc(F)cc2)[C@@H](c2ccc3c(c2)OCO3)N1C1CCN(C(=O)n2cncn2)CC1 [listing 1 of 2 here] | 8.34 |  | pIC50 (Monoglyceride lipase [2]): 6.98; pIC50 [3]: 5.39
O=C(N1CCCCC1)n1cncn1 | < 5.00 |  | 
O=C1[C@@H](c2ccc(F)cc2)[C@H](c2ccc3c(c2)OCO3)N1C1CCN(C(=O)n2cncn2)CC1 | 7.51 |  | pIC50 (Monoglyceride lipase [2]): 6.14; pIC50 [3]: 5.11; Ratio IC50 [4]: 248
O=C(Oc1ccc([N+](=O)[O-])cc1)N1CCC(C(O)(c2ccc3c(c2)OCO3)c2ccc3c(c2)OCO3)CC1 |  |  | pIC50 [5]: < 5.00
O=C1[C@H](c2ccc(F)cc2)[C@@H](c2ccc3c(c2)OCO3)N1C1CCN(C(=O)n2cncn2)CC1 [listing 2 of 2 here] |  |  | Ratio IC50 [4]: 880
O=C1[C@H](c2ccc(F)cc2)[C@@H](c2ccc3c(c2)OCO3)N1C1CCN(Cc2ccccc2)CC1 (racemic) | < 5.00 |  | 
O=C(Oc1ccc([N+](=O)[O-])cc1)N1CCC(N2C(=O)[C@H](c3ccc(F)cc3)[C@H]2c2ccc3c(c2)OCO3)CC1 (racemic) | 8.85 |  | pIC50 [3]: < 5.00; Ratio IC50 [4]: > 7
COc1ccc([C@H]2C(=O)N(C3CCN(C(=O)n4cncn4)CC3)[C@@H]2c2ccc(OC)c(OC)c2)cc1OC (racemic) |  | < 5.00 | 
O=C1[C@H](c2ccc(F)cc2)[C@@H](c2ccc3c(c2)OCO3)N1C1CCNCC1 (racemic) | < 5.00 |  | 
O=C(OC(C(F)(F)F)C(F)(F)F)N1CCC(N2C(=O)[C@H](c3ccc(F)cc3)[C@H]2c2ccc3c(c2)OCO3)CC1 (racemic) |  | < 4.30 | 

Now from value to compound, other results behind:

pIC50 (Monoglyceride lipase [1]) | pIC50 [6] | Compound | other results
 | 5.43 | COc1ccc([C@H]2C(=O)N(C3CCN(C(=O)n4cncn4)CC3)[C@@H]2c2ccc(OC)cc2)cc1 (racemic) | 
< 5.00 |  | O=C1[C@H](c2ccc(F)cc2)[C@@H](c2ccc3c(c2)OCO3)N1C1CCN(C(=O)n2ccnc2)CC1 (racemic) | 
 | 6.14 | COc1ccc([C@H]2C(=O)N(C3CCN(C(=O)n4cncn4)CC3)[C@@H]2c2ccc(OC)c(OC)c2)cc1 (racemic) | 
 | 5.59 | COc1ccc([C@H]2C(=O)N(C3CCN(C(=O)n4cncn4)CC3)[C@@H]2c2ccc3c(c2)OCO3)cc1 (racemic) | 
